Test results from ChEMBL document CHEMBL1949569, “Galactolipids from Bauhinia racemosa as a new class of antifilarial agents against human lymphatic filarial parasite, Brugia malayi” (Eur J Med Chem, 2012).
≈ marks a conversion by molar mass, not a printed value. Calls of active or inactive are those of the source. The rule behind the calls is not given here.

What was measured:
Brugia malayi [1] = assay: Antifilarial activity against microfilariae Brugia malayi after 48 hrs by MTT assay; type: functional, organism-based
[2] = Selectivity ratio of CC50 for african green monkey Vero cells to IC50 for adult Brugia malayi; type: ADME, cell-based
In short: (§1)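 SI = CC50 (Vero, resazurin assay) / IC50. IC50 came from % motility inhibition of adult female worms or mf over two-fold dilutions from MIC down to 0.3 µg/mL. It was derived from a concentration vs % motility-inhibition plot.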

Vero = assay: (§2) Cytotoxicity against african green monkey Vero cells after 72 hrs by resazurin dye-based fluorimetric analysis; type: cell-based; settings: chlorocebus sabaeus, vero, 72 h
In short: (§3)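 Vero cells were seeded at 10,000 per well and left overnight at 37 °C in CO2. Samples were tested in triplicate from a 300 µg/mL top concentration in 3:1 serial dilutions, with drug-free and cell-free controls. Resazurin was added after 72 h drug exposure for 2–4 h, then read at ex 536/em 588 nm. CC50 was taken from fluorescence vs concentration.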

[3] = Selectivity ratio of CC50 for african green monkey Vero cells to IC50 for microfilariae Brugia malayi; type: ADME, cell-based; settings: for selectivity ratio: Vero cells, read-out: Ratio CC50/IC50; in short: as §1
Brugia malayi [4] = assay: Antifilarial activity against microfilariae Brugia malayi assessed as inhibition of motility at 31.25 ug/ml incubated for 48 hrs followed by washout measured after 1 hr in the absence of drug by microscopic analysis; type: functional
In short: (§4)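 Microfilariae came from jird peritoneal fluid passed through a 5.0 µm membrane filter. Twenty live mf per well in 200 µL medium, in duplicate, were given two-fold dilutions from 31.25 µg/mL. Incubation matched the adult worms (48 h, 37 °C, CO2). Motility was scored and reported as % reduction vs untreated control.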

Brugia malayi [5] = assay: Antifilarial activity against adult Brugia malayi at 31.25 ug/ml by MTT assay relative to control; type: functional
In short: (§5)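 Adult female worms were recovered from jird peritoneal cavity 120–150 days after i.p. L3 inoculation. One worm per well sat in 1000 µL RPMI 1640 with antibiotics and 10% FBS, in duplicate, 48 h at 37 °C in CO2. After motility scoring, worms went through the MTT reduction assay. Result is % inhibition of MTT reduction vs untreated control.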

Brugia malayi [6] = assay: Antifilarial activity against adult Brugia malayi assessed as inhibition of motility at 31.25 ug/ml incubated for 48 hrs followed by washout measured after 1 hr in the absence of drug by microscopic analysis; type: functional
In short: (§6)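 Single fully motile female worms from jird peritoneal cavity were exposed in duplicate wells (1000 µL RPMI 1640, antibiotics, 10% FBS) to two-fold dilutions from 31.25 µg/mL, 48 h, 37 °C, CO2. Worms were moved to drug-free medium and motility was read microscopically 1 h later. Result is % motility reduction vs untreated control.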

Brugia malayi [7] = assay: Antifilarial activity against adult Brugia malayi at 15.6 ug/ml by MTT assay relative to control; type: functional; in short: as §5
Brugia malayi [8] = assay: Antifilarial activity against adult Brugia malayi infected in jird assessed as sterilized female worm at 50 mg/kg, ip administered for 5 consecutive days measured on day 51; type: functional; settings: route intraperitoneal
In short: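 In the i.p.-transplanted adult B. malayi jird model, 50 mg/kg was given i.p. for 5 consecutive days, 5 animals per group. Necropsy on day 51 recovered peritoneal worms. Live females were teased in PBS pH 7.2 and uterine oocytes, eggs and mf checked microscopically for abnormality or death. Result is % sterilized females.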

Brugia malayi [9] = assay: Antifilarial activity against adult Brugia malayi at 7.8 ug/ml by MTT assay relative to control; type: functional; in short: as §5
Brugia malayi [10] = assay: Antifilarial activity against adult Brugia malayi assessed as inhibition of motility at 15.6 ug/ml incubated for 48 hrs followed by washout measured after 1 hr in the absence of drug by microscopic analysis; type: functional; in short: as §6
Brugia malayi [11] = assay: Antifilarial activity against microfilariae Brugia malayi assessed as inhibition of motility at 7.8 ug/ml incubated for 48 hrs followed by washout measured after 1 hr in the absence of drug by microscopic analysis; type: functional; in short: as §4
Brugia malayi [12] = assay: Antifilarial activity against adult Brugia malayi after 48 hrs by MTT assay; type: functional, organism-based; in short: as §5
Brugia malayi [13] = assay: Antifilarial activity against microfilariae Brugia malayi assessed as inhibition of motility at 15.6 ug/ml incubated for 48 hrs followed by washout measured after 1 hr in the absence of drug by microscopic analysis; type: functional; in short: as §4
Brugia malayi [14] = assay: Antifilarial activity against adult Brugia malayi infected in jird assessed as worm mortality at 50 mg/kg, ip administered for 5 consecutive days measured on day 51; type: functional; settings: route intraperitoneal
In short: (§7)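 Jirds carrying intraperitoneally transplanted adult B. malayi (sub-periodic strain), 5 animals per group, dosed daily for 5 days. Killed on day 51 after a 50-day observation period. Worms recovered from the peritoneal cavity and scored microscopically for motility, death or encapsulation, giving % adulticidal activity over untreated control, mean ± SE. Live females teased in PBS pH 7.2 to score uterine-content abnormalities as sterilization.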

[15] = as §2; type: cell-based; settings: chlorocebus sabaeus, Vero cells; in short: as §3
Brugia malayi [16] = assay: Antifilarial activity against adult Brugia malayi assessed as inhibition of motility at 7.8 ug/ml incubated for 48 hrs followed by washout measured after 1 hr in the absence of drug by microscopic analysis; type: functional; in short: as §6
Brugia malayi [17] = assay: Antifilarial activity against adult Brugia malayi infected in jird assessed as sterilized female worm at 100 mg/kg, sc administered for 5 consecutive days measured on day 51; type: functional; settings: route subcutaneous
In short: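 Jirds carrying i.p.-transplanted adult B. malayi got 100 mg/kg s.c. daily for 5 days, 5 animals per group. They were euthanized on day 51 and worms recovered from the peritoneal cavity. Live females were teased in PBS pH 7.2 and uterine contents examined microscopically. Any abnormal or dead oocytes, eggs or mf counted as sterilized, reported as % sterile females.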

Brugia malayi [18] = assay: Antifilarial activity against adult Brugia malayi infected in jird assessed as worm mortality at 100 mg/kg, sc administered for 5 consecutive days measured on day 51; type: functional; settings: route subcutaneous; in short: as §7
Brugia malayi [19] = assay: Antifilarial activity against adult Brugia malayi assessed as inhibition of motility at 3.9 ug/ml incubated for 48 hrs followed by washout measured after 1 hr in the absence of drug by microscopic analysis; type: functional; in short: as §6
Brugia malayi [20] = assay: Antifilarial activity against adult Brugia malayi at 3.9 ug/ml by MTT assay relative to control; type: functional; in short: as §5
Brugia malayi [21] = assay: Antifilarial activity against microfilariae Brugia malayi assessed as inhibition of motility at 3.9 ug/ml incubated for 48 hrs followed by washout measured after 1 hr in the absence of drug by microscopic analysis; type: functional; in short: as §4
Brugia malayi [22] = assay: Antifilarial activity against microfilariae Brugia malayi assessed as inhibition of motility at 1.9 ug/ml incubated for 48 hrs followed by washout measured after 1 hr in the absence of drug by microscopic analysis; type: functional; in short: as §4
Brugia malayi [23] = assay: Antifilarial activity against adult Brugia malayi at 1.9 ug/ml by MTT assay relative to control; type: functional; in short: as §5
Brugia malayi [24] = assay: Antifilarial activity against adult Brugia malayi assessed as inhibition of motility at 1.9 ug/ml incubated for 48 hrs followed by washout measured after 1 hr in the absence of drug by microscopic analysis; type: functional; in short: as §6
[25] = Brugia malayi, 48 h, read-out: IC50

Compound | inhibition at 31.25 µg/mL (Brugia malayi [4]) [%] | inhibition at 31.25 µg/mL (Brugia malayi [5]) [%] | inhibition at 31.25 µg/mL (Brugia malayi [6]) [%] | inhibition at 15.6 µg/mL (Brugia malayi [7]) [%] | Activity (Brugia malayi [8]) [%] | inhibition at 7.8 µg/mL (Brugia malayi [9]) [%] | inhibition at 7.8 µg/mL (Brugia malayi [11]) [%] | MIC (Brugia malayi [12]) | inhibition at 15.6 µg/mL (Brugia malayi [13]) [%] | MIC (Brugia malayi [1]; Brugia malayi, 48 h) [µg/mL] | IC50 (Brugia malayi [1]; [25]) [µg/mL] | Activity (Brugia malayi [14]) [%] | CC50 at 72 h [15] [µg/mL] | selectivity ratio [3] | further results
IVERMECTIN [listing 1 of 2 here] | – | – | – | – | – | – | – | – | – | – | – | – | – | – | MIC (Brugia malayi [1]): 125 µg/mL
IVERMECTIN [listing 2 of 2 here] | – | – | – | – | – | – | – | – | – | – | – | – | – | – | Ratio CC50/IC50 ([2]; vero): > 62.11; IC50 (Brugia malayi [1]): 3.62 µg/mL; CC50 (Vero): 52.84 µg/mL; Ratio CC50/IC50 ([3]; vero): > 27.62
Oc1cc(O)c2c(c1)O[C@@H](c1ccc(O)c(O)c1)[C@H](O)C2 [(-)-CATECHIN] | 60 | 43.2 | 60 | – | – | – | – | – | – | – | – | – | – | – | –
CCCCCCCCCCCCCCCCCCCCCCCCCCCCO [OCTACOSANOL] | 100 | 32.6 | 50 | 0 | 0 | 0 | 85 | inactive | 95 | 31.2 (≈ 76.1 µM) | 3.26 (≈ 7.94 µM) | -49.95 | > 100 | > 30.7 | inhibition (Brugia malayi [10]): inactive; inhibition (Brugia malayi [16]): inactive
Oc1ccc([C@H]2Oc3cc(O)cc(O)c3C[C@H]2O)cc1 [EPIAFZELECHIN (2R,3R)(-)] | 59 | 14.8 | 50 | – | – | – | – | – | – | – | – | – | – | – | –
CCN(CC)C(=O)N1CCN(C)CC1 [DIETHYLCARBAMAZINE] | – | – | – | – | – | – | – | inactive | – | – | – | – | – | – | Activity (Brugia malayi [17]): 0%; Activity (Brugia malayi [18]): -30.5%; MIC (Brugia malayi [1]): inactive
CC/C=C\C/C=C\C/C=C\CCCCCCCC(=O)OC[C@H](CO[C@@H]1O[C@H](CO[C@H]2O[C@H](CO)[C@H](O)[C@H](O)[C@H]2O)[C@H](O)[C@H](O)[C@H]1O)OC(=O)CCCCCCCCCCCCCCC | 100 | 30 | 50 | 0 | 0 | 0 | 90 | inactive | 95 | 31.2 (≈ 34.1 µM) | 2.7 (≈ 2.95 µM) | -45.8 | > 100 | > 37 | inhibition (Brugia malayi [19]): inactive; inhibition at 3.9 µg/mL (Brugia malayi [20]): 0%; inhibition (Brugia malayi [10]): inactive; inhibition at 3.9 µg/mL (Brugia malayi [21]): 70%; inhibition (Brugia malayi [16]): inactive
CCCCCCCC/C=C\CCCCCCCC(=O)OC[C@H](CO[C@@H]1O[C@H](CO[C@H]2O[C@H](CO)[C@H](O)[C@H](O)[C@H]2O)[C@H](O)[C@H](O)[C@H]1O)OC(=O)CCCCCCCCCCCCCCC | 100 | 24.6 | 50 | 0 | 0 | 0 | 90 | inactive | 99 | 31.2 (≈ 34 µM) | 1.05 (≈ 1.14 µM) | -54.15 | > 100 | > 95.2 | inhibition (Brugia malayi [19]): inactive; inhibition at 3.9 µg/mL (Brugia malayi [20]): 0%; inhibition (Brugia malayi [10]): inactive; inhibition at 3.9 µg/mL (Brugia malayi [21]): 80%; inhibition (Brugia malayi [16]): inactive
CC/C=C\C/C=C\C/C=C\CCCCCCCC(=O)OC[C@H](CO[C@@H]1O[C@H](CO[C@H]2O[C@H](CO)[C@H](O)[C@H](O)[C@H]2O)[C@H](O)[C@H](O)[C@H]1O)OC(=O)CCCCCCC/C=C\C/C=C\C/C=C\CC | 100 | 82.9 | 100 | 75 | 0 | 61.8 | 99 | 3.9 µg/mL (≈ 4.16 µM) | 100 | 15.6 (≈ 16.6 µM) | 1.61 (≈ 1.71 µM) | -58.3 | > 100 | > 62.2 | inhibition at 1.9 µg/mL (Brugia malayi [22]): 60%; inhibition at 3.9 µg/mL (Brugia malayi [19]): 100%; inhibition at 3.9 µg/mL (Brugia malayi [20]): 52.1%; inhibition at 15.6 µg/mL (Brugia malayi [10]): 100%; inhibition at 3.9 µg/mL (Brugia malayi [21]): 95%; IC50 (Brugia malayi [12]): 1.25 µg/mL (≈ 1.33 µM); selectivity ratio ([2]; Vero cells, read-out: Ratio CC50/IC50): > 80; inhibition at 1.9 µg/mL (Brugia malayi [23]): 43.6%; inhibition at 7.8 µg/mL (Brugia malayi [16]): 100%; inhibition at 1.9 µg/mL (Brugia malayi [24]): 90%
O=C(O)c1ccc(O)c(O)c1 [PROTOCATECHUIC ACID] | 60 | 20.6 | 50 | – | – | – | – | – | – | – | – | – | – | – | –
Oc1cc(O)c2c(c1)O[C@H](c1ccc(O)c(O)c1)[C@H](O)C2 [(-)-EPICATECHIN] | 50 | 34.8 | 50 | – | – | – | – | – | – | – | – | – | – | – | –
